{"source": "ChEMBL document CHEMBL5537190", "about": "“Development of Potent and Selective Monoacylglycerol Lipase Inhibitors. SARs, Structural Analysis, and Biological Characterization” (J Med Chem, 2024)", "key": {"[1]": {"target": "T1, Monoglyceride lipase (Rattus norvegicus) (UniProt Q8R431)", "T1 sequence (whole entry)": "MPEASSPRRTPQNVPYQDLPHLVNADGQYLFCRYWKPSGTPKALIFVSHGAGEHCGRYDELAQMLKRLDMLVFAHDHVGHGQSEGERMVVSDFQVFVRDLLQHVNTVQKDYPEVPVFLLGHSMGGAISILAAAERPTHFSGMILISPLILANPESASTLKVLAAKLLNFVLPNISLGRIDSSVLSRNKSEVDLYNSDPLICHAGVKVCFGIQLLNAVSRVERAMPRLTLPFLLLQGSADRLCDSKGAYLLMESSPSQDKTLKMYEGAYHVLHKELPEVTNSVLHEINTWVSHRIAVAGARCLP", "assay": "Irreversible inhibition of rat MAGL expressed in human HeLa cells incubated for 60 mins", "assay_type": "cell-based", "in_short": "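Homogenates of HeLa cells overexpressing wild-type rat MAGL, in 50 mM Tris-HCl pH 8.0 with 0.5 mg/mL fatty-acid-free BSA, 37 °C; 2-OG substrate 10 µM final, oleic acid by LC/MS. Time course: preincubation for varied times, then 30 min with substrate. Dilution: enzyme concentrated 100-fold, preincubated 20 min with 10× IC50-equivalent compound or 1% DMSO, diluted 100-fold into substrate buffer, product followed over 60 min (n = 3).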"}, "[2]": {"test_system": "calcium channel (diltiazem site)", "assay": "Antagonist activity at diltiazem site of rat calcium channel at 10 uM relative to control", "assay_type": "toxicity", "conditions": "read-out: Activity"}, "[3]": {"assay": "Metabolic stability in human Hepatocyte assessed as clearance at 1 uM measured after 45 mins […] by LC-MS/MS analysis", "assay_type": "ADME, cell-based", "conditions": "hepatocytes, 0.75 h", "in_short": "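Hepatocyte suspensions (1×10^6 cells/mL) in William's medium with 10% FCS; human cells pooled cryopreserved. Compound 1 µM, shaken at 37 °C, 5% CO2, for up to 2 h. Sampled at 3–120 min, quenched with methanol containing internal standard, LC-MS/MS. Clint from the initial slope.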"}, "CYP2D6": {"target": "CYP2D6 (Homo sapiens, UniProt P10635)", "sequence (P10635 whole entry)": "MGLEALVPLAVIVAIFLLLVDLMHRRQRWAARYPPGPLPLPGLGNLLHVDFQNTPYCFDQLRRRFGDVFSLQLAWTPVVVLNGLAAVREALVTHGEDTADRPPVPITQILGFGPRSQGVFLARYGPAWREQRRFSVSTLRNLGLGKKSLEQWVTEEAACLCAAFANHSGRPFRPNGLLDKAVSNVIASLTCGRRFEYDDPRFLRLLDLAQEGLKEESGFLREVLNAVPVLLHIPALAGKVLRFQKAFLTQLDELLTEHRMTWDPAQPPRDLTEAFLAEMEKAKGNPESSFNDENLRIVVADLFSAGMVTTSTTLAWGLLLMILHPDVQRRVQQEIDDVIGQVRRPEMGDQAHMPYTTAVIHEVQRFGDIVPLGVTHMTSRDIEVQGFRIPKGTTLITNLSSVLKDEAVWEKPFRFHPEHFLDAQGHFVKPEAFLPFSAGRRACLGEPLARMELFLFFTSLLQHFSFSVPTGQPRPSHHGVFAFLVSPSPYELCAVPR", "assay": "Inhibition of CYP2D6 (unknown origin) at 10 uM relative to control", "assay_type": "ADME"}}, "note": "The source made the active and inactive calls. The rule behind the calls is not given here.", "data": [{"compound": "O=C1[C@H](c2ccccc2)[C@@H](c2ccccc2)N1C1CCN(C(=O)n2cncn2)CC1", "note": "(racemic)", "values": [{"measurement": "inhibition", "setting": "[1]", "value": "Active"}, {"measurement": "inhibition at 10 µM", "setting": "[2]", "value": 55, "unit": "%"}, {"measurement": "CLH", "setting": "[3]", "value": 60.5, "unit": "µL/min/mg"}, {"measurement": "inhibition at 10 µM", "setting": "CYP2D6", "value": 89.5, "unit": "%"}]}]}
